Screening data from PubChem.
Calb biofilm kill: mixtures killing C. albicans biofilm; C. albicans biofilm persisters + clotrimazole, fluorescence viability; primary screen in compound mixtures of four per well; inhibition, % at 7.6 µM; hit rate 0.02% among 120,000;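 active = inhibition above 30.3% in the primary screen of four-compound pools, then above 30% when the compound was retested; inconclusive = passed the primary limit but could not be retested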;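 also: compounds exposed to preformed 24 h biofilms for 48 h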
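Test system: C. albicans CAF4-2 wild-type biofilms; buffer or medium: RPMI/MOPS medium, pH 7.0; schedule: 24 h biofilm formation, then 48 h compound exposure, 37 °C; detection: Alamar Blue fluorescence; measure: percent inhibition of biofilm viability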
ROMK mod: modulates human ROMK potassium channel activity. Tet-inducible ROMK, thallium flux fluorescence; actives lie on both sides. P48048. hit rate 2% among 130,000. B-score at 10 µM;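 active = signal ratio slope over the read window, or its plate-corrected B-score, at least 3 SD from the plate mean, either direction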;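 also: B-score of the F/F0 ratio slope over 7 to 12 s after thallium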
Target sequence (P48048 whole entry, looked up): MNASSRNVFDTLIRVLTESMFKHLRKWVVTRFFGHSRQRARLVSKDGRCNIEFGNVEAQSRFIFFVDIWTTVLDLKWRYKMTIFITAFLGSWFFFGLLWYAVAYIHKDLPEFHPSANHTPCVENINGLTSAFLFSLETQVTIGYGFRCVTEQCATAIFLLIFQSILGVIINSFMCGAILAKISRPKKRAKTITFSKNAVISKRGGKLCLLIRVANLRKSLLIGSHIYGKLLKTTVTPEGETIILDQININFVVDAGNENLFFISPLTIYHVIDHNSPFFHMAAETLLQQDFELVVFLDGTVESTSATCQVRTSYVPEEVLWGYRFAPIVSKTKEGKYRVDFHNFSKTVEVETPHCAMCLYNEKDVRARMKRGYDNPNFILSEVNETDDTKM
ROMK retest: retested hit modulating human ROMK potassium channel. shares compounds with ROMK mod. ROMK thallium flux, fluorescence ratio; stronger effect = lower value. normalized thallium flux (F/F0 slope) at 10 µM. hit rate 54% among 3,000. AID 1917;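 active = Flux at 10 µM at least 3 SD below or above vehicle control mean in one or both replicates; inconclusive = no clear call, values can overlap the other calls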
Of the large screens only hits and unclear results are named; the others gave an inactive call (follow-up assays come after a bar, where shown). The full list was thinned out, with hits kept by preference.

CCc1ccc(-n2c(CSc3nnnn3-c3ccccc3)nc3ccccc3c2=O)cc1	none (no result: Calb biofilm kill)
Cc1ccc(N=Nc2c(C)[nH][nH]c2=O)c(C)c1	ROMK mod 1.3 (no result: Calb biofilm kill) | ROMK retest inactive
COc1cccc(NC(=O)c2ccc(CN3CCN(c4ccccc4)CC3)cc2)c1	none (no result: Calb biofilm kill)
O=C(c1ccco1)N1CCN(C(=O)N2CCOCC2)CC1	none (no result: Calb biofilm kill)
O=C(c1cccc([N+](=O)[O-])c1)c1ccc2c(c1)C(=O)N(c1c[nH]c(=O)[nH]c1=O)C2=O	none
CC(=Nc1ccc(C)cc1C)c1sc2ccccc2c1O	none
COc1ccc(S(=O)(=O)Nc2ccc(F)c(F)c2)cc1Cl	ROMK mod -3.2 (no result: Calb biofilm kill) | ROMK retest 0.059
Cc1ccc(C(=O)N2CCN(c3ncnc4c(C)csc34)CC2)cc1	none (no result: ROMK mod)
C=C1CN(CC(=O)OC)S(=O)(=O)c2ccccc21	none (no result: ROMK mod)
CCSc1nnc(NC(=O)NC(C)(C(F)(F)F)C(F)(F)F)s1	none
O=C1C2C3C=CC(CC3)C2C(=O)N1c1nccs1 (stereo unspecified)	none (no result: ROMK mod)
ON(Cc1c(F)cccc1Cl)Cc1c(F)cccc1Cl	none
CCOc1ccc(/C=C2\SC(=S)N(C(C(=O)O)c3ccccc3)C2=O)cc1OC (stereo unspecified)	none (no result: ROMK mod)
O=C(Cc1ccc(-c2ccccc2)cc1)NNC(=S)NCc1ccco1	none
CC1(C(=O)N(Cc2ccccc2)Cc2ccccc2)CC1(Br)Br (stereo unspecified)	none
COc1ccc(/C=C2\NC(=O)C(C=NCc3ccccc3)=C2O)cc1	none (no result: ROMK mod)
COCC1CCCCN1Cc1cn(-c2ccccc2)nc1-c1ccc2c(c1)OCO2 (stereo unspecified)	ROMK mod -3.4 | ROMK retest 0.065
CCOc1ccccc1N1CN(C2CCCCC2)CNC1=S	none (no result: ROMK mod)
O=C1NC(Cc2c[nH]c3ccccc23)C(=O)N1Cc1ccc(CN2C(=O)NC(Cc3c[nH]c4ccccc34)C2=O)cc1 (stereo unspecified)	ROMK mod -3.9 | ROMK retest 0.065
COC(=O)CSc1nnc(-c2ccco2)n1Cc1ccco1	none (no result: Calb biofilm kill)
Cc1c(C(=O)Nc2ccccc2C(=O)N2CCCC2)cccc1[N+](=O)[O-]	none
Cc1cccc(CC2S/C(=N/N=C/c3ccco3)N(c3ccccc3)C2=O)c1 (stereo unspecified)	none
Fc1ccc(COc2ccc(Br)cc2CNCc2ccncc2)cc1	ROMK mod -2.7 (no result: Calb biofilm kill) | ROMK retest 0.063
CC#CCN(CC#CC)S(=O)(=O)c1ccc(S(=O)(=O)N2CCOCC2)cc1	none (no result: Calb biofilm kill)
c1ccc(CSc2n[nH]c(-c3ccco3)n2)cc1	ROMK mod 2 (no result: Calb biofilm kill) | ROMK retest inactive
CCOc1ccc(N2C(=O)Nc3ccccc3C2(O)C(=O)NCc2ccc(C)cc2)cc1 (stereo unspecified)	none
CCOc1ccc2c(c1)/C(=C(\C(Cl)=C(Cl)Cl)[N+](=O)[O-])N2	ROMK mod -4.7 | ROMK retest 0.053
CCCn1c2ccccc2c2nnc(SCC(=O)OCC)nc21	none (no result: Calb biofilm kill)
O=C(Oc1coc(CSc2nnc(NC(=O)C3CC3)s2)cc1=O)c1ccccc1	none (no result: ROMK mod)
COc1ccc(N2CCN(c3c(S(=O)(=O)c4ccccc4)cnc4ccc(OC)cc34)CC2)cc1	none (no result: ROMK mod) | ROMK retest inconclusive
Cc1nnsc1C(=O)NNc1ccc(Cl)cc1	none (no result: ROMK mod)
COC(=O)NC(NC(=S)Nc1cccc(C)c1)C(Cl)(Cl)Cl (stereo unspecified)	none
COc1ccc(OC)c(/C=C2\SC(=S)N(C(C(=O)O)c3ccccc3)C2=O)c1 (stereo unspecified)	none (no result: ROMK mod) | ROMK retest 0.052
CSc1ccc(/C=N/N2CCN(C)CC2)cc1	none
CC(=O)Oc1ccc2c(c1)O/C(=C\c1ccncc1)C2=O	none (no result: ROMK mod)
Cc1cccc(NC(=O)c2ccc(CN3CCN(Cc4ccccc4)CC3)cc2)c1	ROMK mod -2.1 | ROMK retest inconclusive
O=C1/C(=C\Nc2ccc(OC(F)(F)F)cc2)CCN1c1ncccn1	ROMK mod 2.9 (no result: Calb biofilm kill) | ROMK retest inactive
CCOC(=O)c1cnc2ccc(OC)cc2c1NCCc1ccc(OC)c(OC)c1	ROMK mod -4.1 | ROMK retest 0.055
N=C1S/C(=C\c2ccc(-c3cccc(Cl)c3)o2)C(=O)N1c1nccs1	none (no result: ROMK mod)
CCN1CCN(CCCN(Cc2ccco2)C(=S)Nc2cc(Cl)ccc2C)CC1	none
COc1ccccc1NC(=O)c1sc2nc(Cc3ccccc3)cc(C(F)(F)F)c2c1N	ROMK mod -5.5 (no result: Calb biofilm kill) | ROMK retest 0.048
Cc1cc(Nc2cccc(Cl)c2C)n2ncnc2n1	none
COc1ccc(OC)c2c(C)cc(N3CCN(C(=O)c4ccc(C)cc4)CC3)nc12	ROMK mod -8.5 | ROMK retest inactive
CCC1=NN2C(=N)/C(=C\c3cccn3-c3ccc(OC)cc3)C(=O)N=C2S1	none
NC1=NC(=Nc2ccc(S(=O)(=O)N3CCOCC3)cc2)c2ccccc21	none (no result: ROMK mod)
Nc1ccc2c(c1)C(=O)C(=O)c1ccccc1-2	ROMK mod -5.6 (no result: Calb biofilm kill) | ROMK retest 0.037
O=C(C1=C(O)C(=O)N(c2nccs2)C1c1ccccc1)c1cc2ccccc2o1 (stereo unspecified)	none (no result: ROMK mod)
O=C1OC(c2cccs2)=N/C1=C\c1ccc(-c2cccc(Cl)c2)o1	none (no result: Calb biofilm kill, ROMK mod) | ROMK retest 0.052
O=C(c1cc2nc(C3CC3)cc(C(F)(F)F)n2n1)N1CCCC1	ROMK mod 6.9 (no result: Calb biofilm kill) | ROMK retest inactive
COc1ccc(NC(=O)Cc2ccccc2)cn1	none
Cc1cccc(NCCC(=O)c2ccc([N+](=O)[O-])cc2)c1C	none
Fc1ccccc1COc1ccc(Br)cc1CNCc1ccncc1	none (no result: Calb biofilm kill)
O=C(c1cnsn1)N1CCN(c2ccccn2)CC1	ROMK mod 1.6 (no result: Calb biofilm kill) | ROMK retest inactive
Cc1[nH][nH]c(=O)c1N=Nc1ccccc1C#N	none
O=C(OCC(=O)c1ccc(Cl)s1)c1ccc2ccccc2n1	none
CC(C)(C)NC(=O)NC(=O)CN1CCN(c2ccc(O)cc2)CC1	none
CCOC(=O)C1(CC2CC2)CCN(Cc2cn[nH]c2-c2ccccc2)CC1	none
CC1(C)C2CCC1(C)C(Nc1ccccc1)C2 (stereo unspecified)	none (no result: ROMK mod)
COC(=O)c1cnn(-c2ccccc2)c1C(OC)OC	none (no result: ROMK mod) | ROMK retest inactive
Cc1ccccc1N1C(=S)NC2c3ccccc3OC1(C)C2C(=O)N(C)C (stereo unspecified)	ROMK mod -6.8 | ROMK retest 0.055
O=[N+]([O-])c1ccc(CSc2nnc(Cc3ccccc3)n2-c2ccc(F)cc2)cc1	none
CN(C(=O)c1coc(=O)c2ccccc12)c1ccccc1Cl	none
CCOC(=O)Cn1c(CN(C)Cc2ccccc2)nc2c1c(=O)n(C)c(=O)n2C	none (no result: Calb biofilm kill)
O=C(NCc1nnc(SCc2ccc(F)cc2)n1-c1ccccc1)C12CC3CC(CC(C3)C1)C2	ROMK mod -2.5 | ROMK retest 0.056
COc1ccccc1C(=O)Oc1ccc2c(c1)O/C(=C\c1ccncc1)C2=O	none (no result: ROMK mod) | ROMK retest 0.061
Cc1cccc(-n2c(Cc3ccccc3)nnc2SCc2ccc([N+](=O)[O-])cc2)c1	ROMK mod -7.4 | ROMK retest 0.044
COC(=O)Cc1[nH]nc2c1C(c1ccc(O)c(OC)c1)C(C#N)=C(N)O2 (stereo unspecified)	none (no result: ROMK mod)
CCn1ccc(C(=O)Nc2ccccc2Cl)n1	none
COc1ccc(-c2nn(-c3ccccc3)cc2/C=N/Nc2ccc3ccccc3n2)cc1OC	none
